High-throughput results from PubChem BioAssay.
Shown are actives, neighbours in structure and some others; about 2% of the full set was active somewhere.
VLA-4 inh: inhibition in a human VLA-4 binding assay | P13612 | hit rate 0.2% among 330,000 | AID 2557 | VLA-4 expressing cells, ligand binding flow cytometry | inhibition, % (about 7 µM as worked out from the volumes in the protocol); in the data active = inhibition above about 50%
Exocytosis inh: lytic granule exocytosis inhibition; AID 651702; hit rate 0.66% among 360,000; inhibition, % at 10 µM; TALL-104 LAMP-1 surface exposure, flow cytometry; cells stimulated with thapsigargin and PMA;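 active = inhibition above about 55%, limit read from the data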
MT1-MMP act inh: MT1-MMP (human) activation inhibition; hit rate 0.061% among 360,000; HT1080 RFP-PRO-GFP cells, GFP/RFP ratio fluorescence, overnight; percent of plate control window, DMSO zero; GFP/RFP ratio change, % at 20 µM;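 active = GFP/RFP ratio change of at least 30% with cell ATP level not reduced by more than half and red fluorescence within 50% of control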
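Assay system: RFP-PRO-GFP reporter HT1080 cells; read-out basis: GFP/RFP fluorescence ratio; benchmarks: DMSO wells and RFP-L50D-GFP cells; doses: 20 µM single dose, 1% DMSO; schedule: overnight cell settling, then overnight compound exposure, 37 °C, 5% CO2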
ABCB6 inh MLPCN: blocks the human ABCB6 transporter | K562-ABCB6 porphyrin accumulation, flow cytometry, 1 h; active compounds read low | Q9NP58 | hit rate 0.19% among 360,000 | fluorescence ratio to DMSO, % at 10 µM;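 active = fluorescence ratio to DMSO below 75%, the collection mean minus 3 SD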;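 note: signal is porphyrin accumulated inside mitochondria; 100% equals median channel fluorescence of DMSO control wells; lower ratio means ABCB6 inhibition with less porphyrin fluorescence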
DAGLB inh: blocks human DAGLB lipase activity | inhibition, % at 5.17 µM | hit rate 0.059% among 340,000 | HEK293T DAGLB membrane lysate, EnzChek fluorogenic substrate; in the data active = inhibition above about 34%;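 note: 0% = enzyme with vehicle and 100% = wells lacking enzyme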
FGF22 binding: shifts melting point of recombinant human FGF22; recombinant FGF22 thermal shift, SYPRO orange fluorescence; percent of sucrose octasulfate shift, DMSO zero; activity (Tm shift, normalised), % at 9.99 µM; hit rate 1.5% among 340,000;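 active = mean Tm shift, scaled 0 neutral to 100 positive control, at about 1.3% or above, every replicate too, limit read from the data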
An asterisk follows results filed as active; i = inactive; . = no result shown.

SMILES | VLA-4 inh | Exocytosis inh | MT1-MMP act inh | ABCB6 inh MLPCN | DAGLB inh | FGF22 binding
CN1c2ccc(C#Cc3cccnc3)cc2[C@@H]2[C@@H](CCN2C(=O)C2CCCCC2)[C@H]1CO | . | . | . | . | . | 0
CCN1/C(=C/C=C/c2sc3ccccc3[n+]2CC)Sc2ccccc21 | . | 75* | 48 | i | 12 | .
CO[C@@H]1CN(C)C(=O)c2ccc(NC(C)=O)cc2OC[C@H](C)N(C(=O)CC2CC2)C[C@@H]1C | . | . | . | . | . | 0
N#Cc1c(-c2ccccc2)nc(SCC(=O)Nc2ccccc2F)[nH]c1=O | -7 | 4 | 2 | 102 | 7 | 1.9*
CC(C)OC(=O)CSc1nc(Cc2cccs2)nc2ccccc12 | 2 | -1 | -6 | 104 | -4 | 44*
O=C1C=C(NCc2ccccc2)c2ccccc2C1=O | . | 82* | 6 | 135 | 0 | 41
COc1ccc(NC(=O)N[C@@H]2CC[C@H](CC(=O)NCc3ccccn3)O[C@@H]2CO)cc1 | . | . | . | . | . | 0
CC(NC(=O)C(c1ccccc1)c1ccccc1)C(=O)N1CCCCC1 (centres undefined) | 16 | -1 | -2 | 104 | 1 | 43*
NC(=O)c1ccsc1NC(=O)c1ccc(N2CCCC2=O)cc1 | -6 | -1 | -1 | 100 | 0 | 43*
Cc1oc2c(c1C(=O)N1CCC(C)CC1)C(=O)c1ccccc1C2=O | 12 | . | . | . | . | 0
CC[n+]1oc(-c2ccccc2)cc1C | -5 | 9 | 10 | 94 | 7 | 43*
COC1=C(Br)C(=O)c2nc(C)ccc2C1=O | . | 98* | 1 | 113 | -5 | -1
COc1cccc(C(=O)Nc2ccc3c(c2)OC[C@@H](C)N(C(=O)C2CCOCC2)C[C@@H](C)[C@H](OC)CN(C)C3=O)c1 | . | . | . | . | . | 0
CC(=O)C1=C(O)C(=O)N(CCCn2ccnc2)C1c1ccc(Br)cc1 (centres undefined) | 2 | 2 | 2 | 192 | 3 | 43*
COCC#Cc1cnc2c(c1)C(=O)N([C@@H](C)CO)C[C@@H](C)[C@@H](CN(C)C(=O)c1cnccn1)O2 | . | . | . | . | . | 0
O=C(c1ccc(Cl)cc1)C1CCCN(C(=O)/C=C/c2ccccn2)C1 (centres undefined) | 4 | -5 | 0 | 102 | -3 | 44*
N/C(CSc1ccc(Cl)cc1)=N\NC(=O)c1ccncc1 | -4 | -6 | -3 | 97 | 2 | 43*
C[C@@H]1CN([C@@H](C)CO)C(=O)Cc2cc(NC(=O)CCCCCC(=O)Nc3ccccc3N)ccc2O[C@H]1CN(C)C(=O)Nc1ccc(F)cc1 | . | . | . | . | . | 0
CC1=Nc2ccccc2/C1=C/c1c(N)n2c(S(=O)(=O)CC(C)C)nsc2nc1=O | . | 11 | 3 | 104 | 18 | 44*
CC(C)OC(=O)c1cc(=O)[nH]c2ccccc12 | 4 | -2 | 11 | 93 | 2 | .
COc1cc(/C=N/NC(=O)C(=O)NCC2CCCO2)ccc1OCC(=O)N1CCOCC1 (centres undefined) | 8 | -5 | -1 | 100 | -2 | 44*
CC(C)C[C@@H]1NC(=O)[C@H]2C[C@@H](C(=O)NCCCCCN)[C@@H](c3cccc(OCCO)c3)N2C1=O | . | . | . | . | . | 0
Cc1ccc(Cn2c(=O)sc3ccccc3c2=O)cc1 | 15 | 3 | -5 | 103 | -11 | .
O=C(N[C@H]1CC[C@@H](CCn2cc(C3(O)CCCC3)nn2)O[C@H]1CO)C1CC1 | . | . | . | . | . | 0
CC(=O)OC1CC2(C)C(C(C)=O)CCC2C2CCC3=CC(=O)CCC3(C)C12 (centres undefined) | . | -2 | 0 | 104 | 2 | 43*
CCN(C)Cc1c(C(=O)N2CCc3ccccc3C2)nc2ccc(Cl)cn12 | 7 | 0 | -3 | 90 | 0 | 0
CCn1nc(C)c(CCC(=O)O)c1C | 9 | 1 | 6 | 101 | 1 | 43*
O=C(Nc1nnc(Cc2ccc(Cl)cc2)s1)C1CCCO1 (centres undefined) | 17 | 0 | -2 | 102 | 2 | 43*
